Activity calls are given as the source filed them. No cut-off for these calls is given here. A value given as a limit tells only on which side of the number the result lay.

For one assay, the system named is A2780. The assay is described as follows: Concentration required to inhibit A2780-cell growth by 50%. The format is functional, cell-based. Conditions: Homo sapiens. The gist of the method:
(§1)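 Human ovarian carcinoma cells grown as monolayers in DMEM with 10% FBS, 2 mM glutamine and 0.5 µg/mL hydrocortisone under 6% CO2. 3000–6000 cells per well, attached overnight. Salts dissolved in water, added in quadruplicate at final 0.05, 0.25, 1, 5 and 25 µM for 96 h. Cells fixed with TCA and stained with SRB, absorbance read at 540 nm. IC50 taken from mean absorbance as % of untreated control.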

The subject of a further assay is CH1. The assay can be described thus: Concentration required to inhibit CH1-cell growth by 50%. The assay is classed as functional, cell-based. The settings on record: Homo sapiens. The procedure, abridged: as §1
For another assay, the system named is SK-OV-3. The assay is described as follows: Concentration required to inhibit SKOV-3-cell growth by 50%. The assay is classed as functional, cell-based. Conditions: Homo sapiens. The procedure, abridged:
as §1

The target in assay [1] is DNA polymerase I, thermostable (Thermus aquaticus) (UniProt P19821). The assay is described as follows: Inhibition of Taq polymerase at 50 uM (No inhibition). The gist of the method: (§2)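 Compound at final 50 µM in PCR with pCI-neo template and primers, Tris-HCl pH 8.8 buffer, 2.5 mM MgCl2, 200 µM each dNTP, 1.25 U thermostable polymerase. Run 30 cycles of 94 °C 1 min, 55 °C 1 min, 72 °C 2.5 min. Agarose/ethidium bromide read-out against a water no-drug control, scored semiquantitatively.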

Assay [2] addresses T1, Telomerase reverse transcriptase (Homo sapiens, UniProt O14746). The assay can be described thus: Inhibition of telomerase activity. The gist of the method:
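Modified cell-free TRAP using CHAPS lysate of exponentially growing A2780 cells. Protein (0.04 µg) incubated with TS primer, 50 µM dNTPs and [α-32P]dCTP in TRAP buffer (pH 8.3) ± compound at 1–50 µM for 20 min at 25 °C. Telomerase heat-killed at 80 °C, then 31-cycle PCR with CX primer and Taq. Products read by denaturing gel/phosphorimaging or TCA filter scintillation counting. IC50 taken relative to controls.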

In assay [3] the target is DNA polymerase I, thermostable (Thermus aquaticus) (UniProt P19821). The assay can be described thus: Inhibition of Taq polymerase at 10 uM (No inhibition). The procedure, abridged:
(§3)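 Compound at final 10 µM in a PCR mix: pCI-neo vector template, forward/reverse primers, Tris-HCl pH 8.8 buffer, 2.5 mM MgCl2, 200 µM each dNTP, 1.25 U thermostable polymerase. Run 30 cycles (94/55/72 °C). Products separated on 2% agarose with ethidium bromide and compared to a no-drug water control (~1 kb product); inhibition graded semiquantitatively.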

The target is the same in assay [4]. The assay can be described thus: Inhibition of Taq polymerase at 50 uM (Total inhibition). The gist of the method: as §2
For assay [5] the target is unchanged. The assay is described as follows: Inhibition of Taq polymerase at 10 uM (Slight inhibition). The procedure, abridged:
as §3

The target is the same in assay [6]. The assay can be described thus: Inhibition of Taq polymerase at 10 uM (Significant inhibition). The gist of the method: as §3
Assay [7] deals with T1, Telomerase reverse transcriptase. The assay is described as follows: Concentration required to inhibit telomerase activity. The gist of the method:
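Cell-free modified TRAP assay. Enzyme source is a CHAPS lysate of exponentially growing A2780 ovarian carcinoma cells, which was clarified and stored at -80 °C. Protein (0.04 μg) was incubated with TS primer, dNTPs and [α-32P]dCTP in TRAP buffer (pH 8.3) ± agent at 1, 5, 10, 20 and 50 μM for 20 min at 25 °C. Telomerase was then heat-inactivated at 80 °C, followed by 31-cycle PCR with CX primer. Products were quantified by gel phosphorimaging or by TCA-precipitated filter scintillation counting. IC50 is relative to controls.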

Sequence of DNA polymerase I, thermostable (Thermus aquaticus) (P19821 whole entry): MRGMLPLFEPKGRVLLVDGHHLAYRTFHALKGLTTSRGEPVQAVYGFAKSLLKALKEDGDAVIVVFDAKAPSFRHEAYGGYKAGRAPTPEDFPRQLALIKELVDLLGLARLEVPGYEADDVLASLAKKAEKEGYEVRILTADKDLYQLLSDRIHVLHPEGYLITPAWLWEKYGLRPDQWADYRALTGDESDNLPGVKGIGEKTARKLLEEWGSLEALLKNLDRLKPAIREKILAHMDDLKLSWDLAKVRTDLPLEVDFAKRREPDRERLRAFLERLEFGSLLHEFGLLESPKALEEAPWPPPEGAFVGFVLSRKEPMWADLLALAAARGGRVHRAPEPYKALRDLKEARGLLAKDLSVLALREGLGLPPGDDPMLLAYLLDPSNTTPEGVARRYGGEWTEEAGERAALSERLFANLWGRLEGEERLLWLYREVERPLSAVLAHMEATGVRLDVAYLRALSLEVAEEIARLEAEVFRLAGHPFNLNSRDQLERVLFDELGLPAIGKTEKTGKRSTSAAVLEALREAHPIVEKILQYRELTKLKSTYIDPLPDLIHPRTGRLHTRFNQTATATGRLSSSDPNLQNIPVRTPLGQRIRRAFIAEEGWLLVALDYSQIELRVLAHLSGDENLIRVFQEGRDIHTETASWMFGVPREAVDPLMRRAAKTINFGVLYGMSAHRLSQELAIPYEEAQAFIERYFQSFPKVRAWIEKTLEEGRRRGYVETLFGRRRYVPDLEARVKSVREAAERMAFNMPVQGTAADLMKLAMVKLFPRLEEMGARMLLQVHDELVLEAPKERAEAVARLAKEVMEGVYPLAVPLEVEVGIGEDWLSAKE
T1 sequence (O14746 whole entry): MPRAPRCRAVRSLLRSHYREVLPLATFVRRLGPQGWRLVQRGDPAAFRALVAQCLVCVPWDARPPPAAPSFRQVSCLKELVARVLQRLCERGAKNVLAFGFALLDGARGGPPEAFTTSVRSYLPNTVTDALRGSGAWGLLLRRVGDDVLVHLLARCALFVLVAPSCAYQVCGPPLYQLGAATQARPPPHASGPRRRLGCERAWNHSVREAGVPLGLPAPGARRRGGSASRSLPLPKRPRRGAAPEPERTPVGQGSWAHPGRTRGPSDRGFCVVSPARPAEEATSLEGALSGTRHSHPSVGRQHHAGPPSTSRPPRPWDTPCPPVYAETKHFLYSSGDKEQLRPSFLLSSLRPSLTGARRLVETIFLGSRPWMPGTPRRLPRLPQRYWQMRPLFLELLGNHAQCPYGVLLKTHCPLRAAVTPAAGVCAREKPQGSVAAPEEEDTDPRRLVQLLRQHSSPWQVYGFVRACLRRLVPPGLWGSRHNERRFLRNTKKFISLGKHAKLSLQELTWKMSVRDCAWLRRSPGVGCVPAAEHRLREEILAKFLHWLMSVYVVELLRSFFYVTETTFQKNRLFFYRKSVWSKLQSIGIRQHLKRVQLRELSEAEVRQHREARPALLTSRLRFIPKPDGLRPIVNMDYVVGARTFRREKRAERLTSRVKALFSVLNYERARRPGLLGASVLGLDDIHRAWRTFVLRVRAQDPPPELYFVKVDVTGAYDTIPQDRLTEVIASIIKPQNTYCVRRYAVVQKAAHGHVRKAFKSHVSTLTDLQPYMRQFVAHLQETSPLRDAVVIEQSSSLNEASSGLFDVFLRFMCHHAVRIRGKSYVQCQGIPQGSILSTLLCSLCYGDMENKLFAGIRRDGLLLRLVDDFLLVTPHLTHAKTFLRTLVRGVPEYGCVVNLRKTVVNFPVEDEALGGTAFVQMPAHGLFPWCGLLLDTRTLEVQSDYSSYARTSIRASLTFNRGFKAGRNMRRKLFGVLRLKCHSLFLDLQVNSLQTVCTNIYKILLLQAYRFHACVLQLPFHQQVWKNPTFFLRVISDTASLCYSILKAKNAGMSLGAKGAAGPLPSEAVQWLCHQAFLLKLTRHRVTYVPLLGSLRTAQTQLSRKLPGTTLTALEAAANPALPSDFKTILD

As to `CCCN(CCC)CCC(=O)Nc1ccc(NC(=O)CCN(CCC)CCC)c2c1C(=O)c1ccccc1C2=O`, the IC50 was determined as 130 nM in the assay with A2780, 480 nM with CH1, 4500 nM with SK-OV-3 and 50000 nM in assay [2]. The Taq inhibition entry in [1] and in assay [3] was “inactive” throughout.

For `CCCN(CCC)CCC(=O)Nc1ccc2c(c1)C(=O)c1ccc(NC(=O)CCN(CCC)CCC)cc1C2=O`, the IC50 in the assay on A2780 is 380 nM; in the assay on CH1, 1400 nM; in the assay on SK-OV-3, 2400 nM; in [2] it was more than 50000 nM.

For the compound `C[N+]1(CC(=O)Nc2ccc3c(c2)C(=O)c2ccc(NC(=O)C[N+]4(C)CCOCC4)cc2C3=O)CCOCC1`, the IC50 with A2780 was 13000 nM; in the assay with CH1 it was 18000 nM; in the assay on SK-OV-3 it was 45500 nM.

Regarding `O=C(CN1CCOCC1)Nc1ccc2c(c1)C(=O)c1ccc(NC(=O)CN3CCOCC3)cc1C2=O`, the IC50 with A2780 is 5900 nM; with CH1 it was 4150 nM; in the assay with SK-OV-3, 4500 nM; in assay [2], more than 50000 nM.

As for `O=C(CCN1CCCCC1CO)Nc1ccc2c(c1)C(=O)c1ccc(NC(=O)CCN3CCCCC3CO)cc1C2=O` (centres undefined), the figures for the IC50 with A2780, in the assay with CH1 and with SK-OV-3 were 2450 nM, 14500 nM and 2400 nM, respectively.

In the case of `O=C(CN1CCCCC1)Nc1ccc2c(c1)C(=O)c1ccc(NC(=O)CN3CCCCC3)cc1C2=O`, the IC50 was 1650 nM in the assay with A2780, 5050 nM in the assay on CH1, 5000 nM with SK-OV-3 and more than 50000 nM in assay [2].

Consider `O=C(CCN1CCCCC1)Nc1ccc2c(c1)C(=O)c1ccc(NC(=O)CCN3CCCCC3)cc1C2=O`, for which the IC50 was 1300 nM with A2780, 5900 nM with CH1, 4000 nM in the assay with SK-OV-3 and 4500 nM in assay [2].

As to `C[N+]1(CCC(=O)Nc2ccc(NC(=O)CC[N+]3(C)CCCCC3CO)c3c2C(=O)c2ccccc2C3=O)CCCCC1CO` (centres undefined), the IC50 was 380 nM in the assay on A2780, 540 nM in the assay on CH1, 1500 nM in the assay with SK-OV-3 and 9400 nM in assay [2].

With `C[N+](C)(C)CCC(=O)Nc1ccc(NC(=O)CC[N+](C)(C)C)c2c1C(=O)c1ccccc1C2=O`, the IC50 came out at 2150 nM in the assay with A2780, 2000 nM in the assay on CH1 and 11500 nM in the assay with SK-OV-3.

`C[N+](C)(C)CCC(=O)Nc1ccc2c(c1)C(=O)c1ccc(NC(=O)CC[N+](C)(C)C)cc1C2=O`: the IC50 with A2780 turned out to be 2250 nM; with CH1 it was 1900 nM; in the assay with SK-OV-3, 4400 nM; in assay [2] it was 17300 nM.

As to `O=C1c2c(O)ccc(O)c2C(=O)c2c(NCCNCCO)ccc(NCCNCCO)c21`, the inhibition entry in [4] and in assay [5] was “Weak inhibition” each time.

Regarding `C[N+]1(CCC(=O)Nc2ccc3c(c2)C(=O)c2ccc(NC(=O)CC[N+]4(C)CCOCC4)cc2C3=O)CCOCC1`, the IC50 stood at 1900 nM in the assay on A2780, 1700 nM in the assay on CH1 and 3000 nM in the assay on SK-OV-3.

Take `CN(C)CCC(=O)Nc1ccc(NC(=O)CCN(C)C)c2c1C(=O)c1ccccc1C2=O`: the IC50 in the assay on A2780 worked out at 16 nM; in the assay on CH1, 40 nM; in the assay with SK-OV-3, 360 nM. Also, the inhibition entry in assay [4] and in [5] was “Weak inhibition” throughout.

Consider `C[N+]1(CCC(=O)Nc2ccc(NC(=O)CC[N+]3(C)CCOCC3)c3c2C(=O)c2ccccc2C3=O)CCOCC1`, for which the IC50 in the assay with A2780 worked out at 760 nM; with CH1, 1650 nM; in the assay on SK-OV-3 it was 8500 nM; in assay [2] it was 34500 nM.

For the compound `COc1cccc2c1C(=O)c1c(O)c3c(c(O)c1C2=O)C[C@@](O)(C(=O)CO)C[C@@H]3O[C@H]1C[C@H](N)[C@H](O)[C@H](C)O1` [DOXORUBICIN], the IC50 in the assay with A2780 was 9.6 nM; with CH1, 6.3 nM; in the assay with SK-OV-3, 78 nM. Further, in assay [4], the inhibition entry was “Active”. Moreover, the inhibition entry in assay [6] is “Weak activity”.

With `C[N+]1(CC(=O)Nc2ccc3c(c2)C(=O)c2ccc(NC(=O)C[N+]4(C)CCCCC4)cc2C3=O)CCCCC1`, the IC50 was 6500 nM with A2780, 4300 nM in the assay with CH1 and 9000 nM in the assay on SK-OV-3.

In the case of `C[N+]1(CCC(=O)Nc2ccc3c(c2)C(=O)c2ccc(NC(=O)CC[N+]4(C)CCCCC4CO)cc2C3=O)CCCCC1CO` (centres undefined), the results for the 50% inhibitory concentration (IC50) in the assay with A2780, with CH1 and with SK-OV-3 were 1250 nM, 2300 nM and 1800 nM, respectively.

`O=C(CCN1CCN(CCO)CC1)Nc1ccc2c(c1)C(=O)c1ccc(NC(=O)CCN3CCN(CCO)CC3)cc1C2=O`: the IC50 in the assay on A2780 was determined as 11000 nM; in the assay with CH1, 7900 nM; with SK-OV-3 it was 7000 nM; in assay [2], 16500 nM.

On to `O=C(CCN1CCOCC1)Nc1ccc(NC(=O)CCN2CCOCC2)c2c1C(=O)c1ccccc1C2=O`, for which the IC50 with A2780 amounted to 3700 nM; in the assay with CH1, 1950 nM; in the assay with SK-OV-3 it was 21000 nM; in [2] it was 33500 nM.

Consider `CCC[N+](C)(CCC)CCC(=O)Nc1ccc2c(c1)C(=O)c1ccc(NC(=O)CC[N+](C)(CCC)CCC)cc1C2=O`, for which the values for the IC50 in the assay on A2780, in the assay with CH1 and with SK-OV-3 were 500 nM, 680 nM and 2000 nM, respectively.

On to `CN(C)CCC(=O)Nc1ccc2c(c1)C(=O)c1ccc(NC(=O)CCN(C)C)cc1C2=O`, for which the IC50 in the assay on A2780 is 2550 nM; in the assay on CH1 it was 1800 nM; with SK-OV-3, 2900 nM.

As to `O=C(CCN1CCCCC1)Nc1ccc(NC(=O)CCN2CCCCC2)c2c1C(=O)c1ccccc1C2=O`, the IC50 in the assay with A2780 came out at 290 nM; with CH1, 260 nM; with SK-OV-3 it was 2400 nM.

In assay [7], `Nc1nc2c(ncn2[C@H]2CC[C@@H](COP(=O)(O)OP(=O)(O)OP(=O)(O)O)O2)c(=O)[nH]1` [DIDEOXY GUANOSINE TRIPHOSPHATE] registered an IC50 of 8600 nM.

`C[N+]1(CCC(=O)Nc2ccc(NC(=O)CC[N+]3(C)CCCCC3)c3c2C(=O)c2ccccc2C3=O)CCCCC1`: the IC50 in the assay with A2780 was 1750 nM; in the assay with CH1, 4300 nM; with SK-OV-3 it was 32500 nM; in assay [2] it was 11100 nM.

`C[N+]1(CCC(=O)Nc2ccc3c(c2)C(=O)c2ccc(NC(=O)CC[N+]4(C)CCCCC4)cc2C3=O)CCCCC1`: the IC50 in the assay with A2780 is less than 1000 nM; in the assay with CH1, 1850 nM; with SK-OV-3 it was 2200 nM.

`O=C(CCN1CCOCC1)Nc1ccc2c(c1)C(=O)c1ccc(NC(=O)CCN3CCOCC3)cc1C2=O`: the IC50 in the assay on A2780 was 4800 nM; with CH1 it was 20000 nM; in the assay with SK-OV-3 it was 9000 nM; in assay [2] it was more than 50000 nM.

As for `O=C(CCN1CCCCC1CO)Nc1ccc(NC(=O)CCN2CCCCC2CO)c2c1C(=O)c1ccccc1C2=O` (centres undefined), the figures for the IC50 with A2780, in the assay on CH1 and with SK-OV-3 were 20 nM, 64 nM and 270 nM, respectively.

For `CCC[N+](C)(CCC)CCC(=O)Nc1ccc(NC(=O)CC[N+](C)(CCC)CCC)c2c1C(=O)c1ccccc1C2=O`, the figures for the IC50 with A2780, in the assay on CH1 and with SK-OV-3 were 1400 nM, 4450 nM and 16000 nM, respectively.

Usually IC50 stands for the concentration needed to halve the response being measured. A high value points to weaker potency.

Source of the values: ChEMBL document CHEMBL1131065, “1,4- and 2,6-disubstituted amidoanthracene-9,10-dione derivatives as inhibitors of human telomerase” (J Med Chem, 1998).
